How the values were obtained:
Plasmodium falciparum = assay: Antiplasmodial activity against chloroquine-resistant Plasmodium falciparum FcB1 infected in human RBC assessed as [3H]-hypoxanthine incorporation after 48 hrs by liquid scintillation counting analysis; assay type: functional, organism-based
Outline: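 FcB1 maintained in RPMI 1640 with L-glutamine, 25 mM HEPES, 10% human serum, group O RBCs, 5% CO2; synchronized by magnetic enrichment then D-sorbitol lysis. Serial dilutions in culture medium; [3H]-hypoxanthine added at 24 h, harvest at 48 h after freeze-thaw. IC50 by linear regression on linear segments of semilog inhibition curves; triplicate, three repeats.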

[1] = Selectivity index, ratio of CC50 for human MCF7 cells to IC50 for chloroquine-resistant Plasmodium falciparum FcB1; assay type: functional
[2] = Cytotoxicity against human MCF7 cells assessed as decrease in cell viability after 48 hrs by XTT assay; assay type: cell-based
Outline: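 MCF-7 cells grown as for parasite culture but with 10% fetal calf serum in place of human serum; trypsinized and seeded at 2 × 10^4 cells/well, incubated overnight, then compound added at final 1, 10 and 100 […] mL1. Viability read by XTT reduction after 48 h drug contact; experiments run twice in triplicate.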

Plasmodium berghei = assay: In vivo antimalarial activity against Plasmodium berghei ANKA assessed as inhibition of parasitemia at 30 mg/kg/day; assay type: functional
[3] = Half life in human liver microsomes; assay type: ADME

For `O=C1C(c2ccccc2)=[N+]([O-])c2cc([N+](=O)[O-])c(/C=C(\Cl)c3ccccc3)cc21`, the IC50 (Plasmodium falciparum; Plasmodium falciparum, FcB1) was 0.84 µM, the “Ratio CC50/IC50” value [1] was 70 and the CC50 at 48 h [2] was 59 µM.
With `Nc1ccc(C2=[N+]([O-])c3ccccc3C2=O)cc1` the IC50 (Plasmodium falciparum; Plasmodium falciparum, FcB1) was 0.168 µM, the “Ratio CC50/IC50” value [1] was 77 and the CC50 at 48 h [2] was 13 µM.
For `COc1ccc2c(c1)[N+]([O-])=C(c1ccc(N)cc1)C2=O`, the IC50 (Plasmodium falciparum; Plasmodium falciparum, FcB1) was 0.024 µM, the “Ratio CC50/IC50” value [1] was 528 and the CC50 at 48 h [2] was 12.7 µM.
With `COc1ccc2c(c1)C(=O)C(c1ccc(N)cc1)=[N+]2[O-].Cl` the IC50 (Plasmodium falciparum; Plasmodium falciparum, FcB1) was < 0.003 µM, the “Ratio CC50/IC50” value [1] was >3233 and the CC50 at 48 h [2] was 9.7 µM.
In the case of `COc1ccc2c(c1)C(=O)C(c1ccc(N(C)C)cc1)=[N+]2[O-].Cl`, the IC50 (Plasmodium falciparum) is reported as < 0.0003 µM, the “Ratio CC50/IC50” value [1] is reported as >112333 and the CC50 at 48 h [2] is reported as 33.7 µM.
In the case of `COc1ccc2c(c1)C(=O)C(c1ccc(N(C)C)c(C)c1)=[N+]2[O-]`, the IC50 (Plasmodium falciparum; Plasmodium falciparum, FcB1) is reported as 0.04 µM, the “Ratio CC50/IC50” value [1] is reported as 885 and the CC50 at 48 h [2] is reported as 35.4 µM.
With `CCCCNc1ccc(C2=[N+]([O-])c3ccc(OC)cc3C2=O)cc1` the IC50 (Plasmodium falciparum; Plasmodium falciparum, FcB1) was 0.021 µM, the “Ratio CC50/IC50” value [1] was 2057 and the CC50 at 48 h [2] was 43.2 µM.
For `COc1ccc2c(c1)C(=O)C(c1ccc(N3CCOCC3)cc1)=[N+]2[O-]`, the IC50 (Plasmodium falciparum; Plasmodium falciparum, FcB1) was 0.0065 µM, the “Ratio CC50/IC50” value [1] was >4538.5 and the CC50 at 48 h [2] was > 29.5 µM.
For `COc1ccc2c(c1)C(=O)C(c1cccnc1)=[N+]2[O-]`, the IC50 (Plasmodium falciparum; Plasmodium falciparum, FcB1) was 0.161 µM, the “Ratio CC50/IC50” value [1] was 107 and the CC50 at 48 h [2] was 17.3 µM.
For `O=C1C(c2ccc(Cl)cc2)=[N+]([O-])c2cccnc21`, the IC50 (Plasmodium falciparum; Plasmodium falciparum, FcB1) was > 2.72 µM.
For `O=C1C(c2ccc(Cl)cc2)=[N+]([O-])c2cc[n+]([O-])cc21`, the IC50 (Plasmodium falciparum; Plasmodium falciparum, FcB1) was > 5.44 µM.
With `CN(C)c1ccc(C2=[N+]([O-])c3cc(N)ccc3C2=O)cc1` the IC50 (Plasmodium falciparum; Plasmodium falciparum, FcB1) was 12.3 µM, the “Ratio CC50/IC50” value [1] was 1.8 and the CC50 at 48 h [2] was 21.3 µM.
In the case of `Nc1ccc2c(c1)[N+]([O-])=C(c1ccc(Cl)cc1)C2=O`, the IC50 (Plasmodium falciparum; Plasmodium falciparum, FcB1) is reported as 0.183 µM, the “Ratio CC50/IC50” value [1] is reported as 60 and the CC50 at 48 h [2] is reported as 11 µM.
In the case of `COc1ccc(C2=[N+]([O-])c3cc(N)ccc3C2=O)cc1`, the IC50 (Plasmodium falciparum; Plasmodium falciparum, FcB1) is reported as 1.56 µM, the “Ratio CC50/IC50” value [1] is reported as >33 and the CC50 at 48 h [2] is reported as > 37.3 µM.
In the case of `COc1ccc2cc(C3=[N+]([O-])c4cc(N)ccc4C3=O)ccc2c1`, the IC50 (Plasmodium falciparum; Plasmodium falciparum, FcB1) is reported as 1.32 µM, the “Ratio CC50/IC50” value [1] is reported as 6 and the CC50 at 48 h [2] is reported as 7.8 µM.
In the case of `Nc1ccc2c(c1)[N+]([O-])=C(CCCN1C(=O)c3ccccc3C1=O)C2=O`, the IC50 (Plasmodium falciparum; Plasmodium falciparum, FcB1) is reported as 8.3 µM, the “Ratio CC50/IC50” value [1] is reported as 0.8 and the CC50 at 48 h [2] is reported as 6.6 µM.
With `CCOC(=O)c1ccc2c(c1)[N+]([O-])=C(c1ccccc1)C2=O` the IC50 (Plasmodium falciparum; Plasmodium falciparum, FcB1) was 0.284 µM, the “Ratio CC50/IC50” value [1] was 91.9 and the CC50 at 48 h [2] was 26.4 µM.
For `COc1ccc2c(c1)C(=O)C(c1ccc(N(C)C)cc1)=[N+]2[O-]`, the inhibition in vivo at 30 mg/kg/day (Plasmodium berghei) was 15.3%, the IC50 (Plasmodium falciparum) was < 0.003 µM and the “Ratio CC50/IC50” value [1] was >14623.
With `O=C1C(c2ccc(Cl)cc2)=[N+]([O-])c2cc3c(cc21)OCO3` the inhibition in vivo at 30 mg/kg/day (Plasmodium berghei) was 62.1% and the half-life [3] was < 1 min.
`C[C@H]1[C@H](OC(=O)CCC(=O)O)O[C@@H]2O[C@@]3(C)CC[C@H]4[C@H](C)CC[C@@H]1[C@@]24OO3` [SODIUM ARESUNATE] showed an IC50 (Plasmodium falciparum; Plasmodium falciparum, FcB1) of 0.006 µM.

— ChEMBL document CHEMBL3352368, “Amino derivatives of indolone-N-oxide: preparation and antiplasmodial properties” (Eur J Med Chem, 2014)
